Reference: ChEMBL document CHEMBL4706730, “A Set of Highly Sensitive Sirtuin Fluorescence Probes for Screening Small-Molecular Sirtuin Defatty-Acylase Inhibitors” (ACS Med Chem Lett, 2021)
Active and inactive are the calls of the source. The rule behind the calls is not given here.

Columns and labels:
[1] = target: T1, NAD-dependent protein deacetylase sirtuin-3, mitochondrial (Homo sapiens) (UniProt Q9NTG7); assay: (§1) Inhibition of 5-(3-((1r,4r)-4-((5S,8S,11S,14S,17S,20S,29S)-11-((1H-imidazol-4-yl)methyl)-1,33-diamino-5-carbamoyl-17-(4-(4-(4-((4-(dimethylamino)phenyl)diazenyl)phenyl)butanamido)butyl)-8,14-bis(3-guanidinopropyl)-20-methyl-7,10,13,16,19,22,25,28-octaoxo-6,9,12,15,18,21,24,27-octaazatritriacontan-29-ylcarbamoyl)cyclohexyl)thioureido)-2-(6-hydroxy-3-oxo-3H-xanthen-9-yl)benzoic acid binding to SIRT3 (unknown origin) at 50 uM measured after 2 hrs in presence of NAD+ by fluorometric method
T1 sequence (whole entry): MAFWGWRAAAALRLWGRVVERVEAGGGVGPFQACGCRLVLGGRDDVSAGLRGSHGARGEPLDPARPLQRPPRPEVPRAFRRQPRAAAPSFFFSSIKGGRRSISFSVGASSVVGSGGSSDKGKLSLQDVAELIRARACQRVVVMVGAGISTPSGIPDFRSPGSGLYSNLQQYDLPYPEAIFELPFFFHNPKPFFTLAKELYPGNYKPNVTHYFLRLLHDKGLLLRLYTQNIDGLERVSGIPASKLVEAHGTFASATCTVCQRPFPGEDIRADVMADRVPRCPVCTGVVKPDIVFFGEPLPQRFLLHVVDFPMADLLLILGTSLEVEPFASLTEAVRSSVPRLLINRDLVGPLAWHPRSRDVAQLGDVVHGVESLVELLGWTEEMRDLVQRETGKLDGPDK

[2] = target: T2, NAD-dependent protein deacetylase sirtuin-2 (Homo sapiens, UniProt Q8IXJ6); assay: as §1, with “SIRT2” for “SIRT3”, “origin)” for “origin) at 50 uM”
T2 sequence (Q8IXJ6 whole entry): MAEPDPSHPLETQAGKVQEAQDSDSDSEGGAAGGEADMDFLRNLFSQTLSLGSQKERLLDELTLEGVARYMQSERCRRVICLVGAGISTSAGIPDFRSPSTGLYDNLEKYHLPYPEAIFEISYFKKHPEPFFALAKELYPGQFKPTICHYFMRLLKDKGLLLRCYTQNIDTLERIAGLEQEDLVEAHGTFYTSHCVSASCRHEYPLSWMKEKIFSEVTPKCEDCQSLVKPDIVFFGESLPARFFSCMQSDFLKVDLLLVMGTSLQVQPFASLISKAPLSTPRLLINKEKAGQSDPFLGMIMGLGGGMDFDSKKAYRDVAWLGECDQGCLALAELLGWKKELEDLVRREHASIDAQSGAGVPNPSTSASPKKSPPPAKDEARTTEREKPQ
How it was run: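 The second screen used the same SIRT2 one-step FRET probe conditions, validated at 2.92 nM SIRT2. Compounds were tested over a range of concentrations to check dose-dependency, and the IC50 was derived from the dose–response curve.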

[3] = target: T3, NAD-dependent protein deacetylase sirtuin-1 (Homo sapiens) (UniProt Q96EB6); assay: as §1, with “SIRT1” for “SIRT3”
T3 sequence (whole entry): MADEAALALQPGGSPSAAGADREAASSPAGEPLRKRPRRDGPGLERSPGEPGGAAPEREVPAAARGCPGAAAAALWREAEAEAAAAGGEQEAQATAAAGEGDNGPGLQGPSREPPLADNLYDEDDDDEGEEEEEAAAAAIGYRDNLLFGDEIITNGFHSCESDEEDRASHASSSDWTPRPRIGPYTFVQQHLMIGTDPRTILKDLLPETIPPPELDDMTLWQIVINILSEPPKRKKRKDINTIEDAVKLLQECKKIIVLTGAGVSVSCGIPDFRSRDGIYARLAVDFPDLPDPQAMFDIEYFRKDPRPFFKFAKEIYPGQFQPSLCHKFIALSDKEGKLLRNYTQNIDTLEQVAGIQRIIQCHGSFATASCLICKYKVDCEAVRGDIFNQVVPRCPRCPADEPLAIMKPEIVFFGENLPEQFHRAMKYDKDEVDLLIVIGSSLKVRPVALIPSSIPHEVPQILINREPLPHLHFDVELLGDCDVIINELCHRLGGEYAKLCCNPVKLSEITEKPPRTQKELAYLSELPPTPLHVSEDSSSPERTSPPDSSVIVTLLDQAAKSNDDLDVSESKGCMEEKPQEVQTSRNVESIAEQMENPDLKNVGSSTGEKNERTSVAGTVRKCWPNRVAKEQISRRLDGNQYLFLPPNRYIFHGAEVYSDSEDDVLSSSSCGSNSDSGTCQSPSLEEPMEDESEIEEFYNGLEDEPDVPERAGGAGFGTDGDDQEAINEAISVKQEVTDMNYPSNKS

[4] = target: T4, NAD-dependent protein deacetylase sirtuin-2 (Homo sapiens) (UniProt Q8IXJ6); assay: as §1, with “SIRT2” for “SIRT3”, “10” for “50”, “method relative to control” for “method”
T4 sequence (whole entry): T2 sequence (Q8IXJ6 whole entry)
How it was run: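 In the primary library screen, 384-well plates held SIRT2 with the Dabcyl-BH/H4K16 one-step FRET probe. Each compound was tested at 10 μM with 0.5% DMSO, and inhibition was taken from the fluorescence signal.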

[5] = target: NAD-dependent protein deacylase sirtuin-6 (Homo sapiens) (UniProt Q8N6T7); assay: Inhibition of 5-[[(1r,4r)-4-[[(1S)-4-amino-1-[[(1S,2R)-1-[[(1S)-2-[[(1S)-1-[[(1S)-1-[[(1S)-2-[[(1S,2R)-1-[[2-(carboxymethylamino)-2-oxoethyl]carbamoyl]-2-hydroxypropyl]amino]-1-(hydroxymethyl)-2-oxoethyl]carbamoyl]-5-[3-[N-methyl-4-[(4-nitrophenyl)azo]anilino]propanoylamino]pentyl]carbamoyl]-4-guanidinobutyl]amino]-1-methyl-2-oxoethyl]carbamoyl]-2-hydroxypropyl]carbamoyl]-4-oxobutyl]carbamoyl]cyclohexyl]carbamothioylamino]-2-(3-hydroxy-6-oxoxanthen-9-yl)benzoic acid binding to SIRT6 (unknown origin) at 50 uM measured after 2 hrs in presence of NAD+ by fluorometric method
Chain of NAD-dependent protein deacylase sirtuin-6 (Homo sapiens) (Q8N6T7 whole entry): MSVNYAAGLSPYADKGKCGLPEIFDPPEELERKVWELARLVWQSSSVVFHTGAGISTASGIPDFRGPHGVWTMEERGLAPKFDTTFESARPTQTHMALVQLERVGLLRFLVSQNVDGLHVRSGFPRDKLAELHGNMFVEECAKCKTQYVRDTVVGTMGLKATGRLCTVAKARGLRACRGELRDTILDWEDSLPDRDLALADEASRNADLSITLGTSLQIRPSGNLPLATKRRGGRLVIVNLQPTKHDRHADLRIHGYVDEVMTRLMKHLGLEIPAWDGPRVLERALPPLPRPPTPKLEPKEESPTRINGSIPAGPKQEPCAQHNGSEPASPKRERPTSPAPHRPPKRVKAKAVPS

[6] = target: T2, NAD-dependent protein deacetylase sirtuin-2; assay: (§2) Inhibition of p53(Myr)-AMC binding to SIRT2 (unknown origin) incubated for 3 hrs in presence of NAD+ followed by trypsin addition and measured at 5 mins interval for 20 mins by fluorometric method
[7] = target: T4, NAD-dependent protein deacetylase sirtuin-2 (Homo sapiens); assay: as §2; settings: time 200.0 min
[8] = target: T2, NAD-dependent protein deacetylase sirtuin-2; assay: Inhibition of SIRT2 deacetylation activity (unknown origin) using FLUOR DE LYS SIRT2 peptide as substrate incubated for 2 hrs in presence of NAD+ measured at 5 mins interval for 20 mins by fluorescence assay

With `CCOC(=O)C[C@@H]1C[C@@H](C(C)C)[C@H](CNC(=O)c2cncnc2)C=C1C` the inhibition [1] was “inactive”, the IC50 [2] was 47.9 µM and the inhibition [3] was “inactive”. The inhibition [4] was over 35%, the inhibition [5] was “inactive” and the IC50 [6] was 44.4 µM. The inhibition [7] was “Dose-dependent effect” and the IC50 [8] was 5.09 µM.
